Source: ChEMBL document CHEMBL1150203, “Antimicrobial diterpenes of Croton sonderianus, 1. Hardwickic and 3,4-secotrachylobanoic acids” (1991)
Values after ≈ are worked out from the molar mass of the structure shown.

Key:
Assay type in all cases: functional
[1] = tested on: Saccharomyces cerevisiae; test: Antifungal activity against Saccharomyces cerevisiae ATCC 9763 at 1 mg/ml after 72 hrs by agar-well diffusion assay; details: ATCC 9763, 72 h, read-out: IZ
Method in brief: (§1)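 Fungi and yeasts streaked on mycophil agar from broth culture diluted 1:10 in sterile water; 100 μl of compound at 1 mg/ml placed in 11 mm cork-borer wells; plates held at 30°. Inhibition zone width (mm) recorded at 48 and 72 h and coded – to ++++ (1–2, 3–6, 7–12, >13 mm); amphotericin B positive control.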

[2] = tested on: Candida albicans; test: Antifungal activity against Candida albicans ATCC 10231 at 1 mg/ml after 48 hrs by agar-well diffusion assay; details: ATCC 10231, 48 h, read-out: IZ; method in brief: as §1
[3] = tested on: Candida albicans; test: Antifungal activity against Candida albicans ATCC 10231 at 1 mg/ml after 72 hrs by agar-well diffusion assay; details: ATCC 10231, 72 h, read-out: IZ; method in brief: as §1
[4] = tested on: Aspergillus niger; test: Antifungal activity against Aspergillus niger ATCC 16888 at 1 mg/ml after 48 hrs by agar-well diffusion assay; details: ATCC 16888, 48 h, read-out: IZ; method in brief: as §1
[5] = tested on: Aspergillus niger; test: Antifungal activity against Aspergillus niger ATCC 16888 at 1 mg/ml after 72 hrs by agar-well diffusion assay; details: ATCC 16888, 72 h, read-out: IZ; method in brief: as §1
[6] = tested on: Trichophyton mentagrophytes; test: Antifungal activity against Trichophyton mentagrophytes ATCC 9972 at 1 mg/ml after 48 hrs by agar-well diffusion assay; details: ATCC 9972, 48 h, read-out: IZ; method in brief: as §1
[7] = tested on: Trichophyton mentagrophytes; test: Antifungal activity against Trichophyton mentagrophytes ATCC 9972 at 1 mg/ml after 72 hrs by agar-well diffusion assay; details: ATCC 9972, 72 h, read-out: IZ; method in brief: as §1
[8] = tested on: Trametes sanguinea; test: Antifungal activity against Polyporus sanguineus ATCC 16422 at 1 mg/ml after 48 hrs by agar-well diffusion assay; details: ATCC 16422, 48 h, read-out: IZ; method in brief: as §1
[9] = tested on: Trametes sanguinea; test: Antifungal activity against Polyporus sanguineus ATCC 16422 at 1 mg/ml after 72 hrs by agar-well diffusion assay; details: ATCC 16422, 72 h, read-out: IZ; method in brief: as §1
[10] = tested on: Helminthosporium; test: Antifungal activity against Helminthosporium ATCC 4671 at 1 mg/ml after 48 hrs by agar-well diffusion assay; details: ATCC 4671, 48 h, read-out: IZ; method in brief: as §1
[11] = tested on: Helminthosporium; test: Antifungal activity against Helminthosporium ATCC 4671 at 1 mg/ml after 72 hrs by agar-well diffusion assay; details: ATCC 4671, 72 h, read-out: IZ; method in brief: as §1
[12] = tested on: Trichophyton mentagrophytes; test: Antifungal activity against Trichophyton mentagrophytes ATCC 9972 after 24 hrs by twofold serial dilution method; details: ATCC 9972, 24 h
[13] = tested on: Trichophyton mentagrophytes; test: Antifungal activity against Trichophyton mentagrophytes ATCC 9972 after 48 hrs by twofold serial dilution method; details: ATCC 9972, 48 h
[14] = tested on: Saccharomyces cerevisiae; test: Antifungal activity against Saccharomyces cerevisiae ATCC 9763 after 24 hrs by twofold serial dilution method; details: ATCC 9763, 24 h
[15] = tested on: Saccharomyces cerevisiae; test: Antifungal activity against Saccharomyces cerevisiae ATCC 9763 after 48 hrs by twofold serial dilution method; details: ATCC 9763, 48 h
[16] = tested on: Saccharomyces cerevisiae; test: Antifungal activity against Saccharomyces cerevisiae ATCC 9763 at 1 mg/ml after 48 hrs by agar-well diffusion assay; details: ATCC 9763, 48 h, read-out: IZ; method in brief: as §1

MIC [12]: 0.78 µg/mL (≈ 0.844 µM) | MIC [13]: 0.78 µg/mL (≈ 0.844 µM) | MIC [14]: 6.25 µg/mL (≈ 6.76 µM) | MIC [15]: 12.5 µg/mL (≈ 13.5 µM)
SMILES: C[C@@H]1[C@H](O)[C@@H](C)/C=C/C=C/C=C/C=C/C=C/C=C/C=C/[C@H](O[C@@H]2O[C@H](C)[C@@H](O)[C@H](N)[C@@H]2O)C[C@@H]2O[C@](O)(C[C@@H](O)C[C@@H](O)[C@H](O)CC[C@@H](O)C[C@@H](O)CC(=O)O[C@H]1C)C[C@H](O)[C@H]2C(=O)O [AMPHOTERICIN B]
zone of inhibition at 1000 µg/mL [1]: 7 mm | zone of inhibition at 1000 µg/mL [2]: 7 mm | zone of inhibition at 1000 µg/mL [3]: 7 mm | zone of inhibition at 1000 µg/mL [4]: 7 mm | zone of inhibition at 1000 µg/mL [5]: 7 mm | zone of inhibition at 1000 µg/mL [6]: 7 mm | zone of inhibition at 1000 µg/mL [7]: 7 mm | zone of inhibition at 1000 µg/mL [8]: > 12 mm | zone of inhibition at 1000 µg/mL [9]: > 12 mm | zone of inhibition at 1000 µg/mL [10]: > 12 mm | zone of inhibition at 1000 µg/mL [11]: > 12 mm | zone of inhibition at 1000 µg/mL [16]: 7 mm
